According to ChEMBL document CHEMBL4834416, “The Discovery of Novel ACA Derivatives as Specific TRPM2 Inhibitors that Reduce Ischemic Injury Both In Vitro and In Vivo” (J Med Chem, 2021):
Activity calls are given as the source filed them. The calls are words filed in the database; no cut-off is given here.

Legend:
[1] = target: T1, Transient receptor potential cation channel subfamily M member 2 (Homo sapiens, UniProt O94759); assay: Inhibition of human TRPM2 expressed in HEK293T cells assessed as blocked of ADPR-activated current by whole cell patch clamp electrophysiology; assay type: cell-based
T1 sequence (O94759 whole entry): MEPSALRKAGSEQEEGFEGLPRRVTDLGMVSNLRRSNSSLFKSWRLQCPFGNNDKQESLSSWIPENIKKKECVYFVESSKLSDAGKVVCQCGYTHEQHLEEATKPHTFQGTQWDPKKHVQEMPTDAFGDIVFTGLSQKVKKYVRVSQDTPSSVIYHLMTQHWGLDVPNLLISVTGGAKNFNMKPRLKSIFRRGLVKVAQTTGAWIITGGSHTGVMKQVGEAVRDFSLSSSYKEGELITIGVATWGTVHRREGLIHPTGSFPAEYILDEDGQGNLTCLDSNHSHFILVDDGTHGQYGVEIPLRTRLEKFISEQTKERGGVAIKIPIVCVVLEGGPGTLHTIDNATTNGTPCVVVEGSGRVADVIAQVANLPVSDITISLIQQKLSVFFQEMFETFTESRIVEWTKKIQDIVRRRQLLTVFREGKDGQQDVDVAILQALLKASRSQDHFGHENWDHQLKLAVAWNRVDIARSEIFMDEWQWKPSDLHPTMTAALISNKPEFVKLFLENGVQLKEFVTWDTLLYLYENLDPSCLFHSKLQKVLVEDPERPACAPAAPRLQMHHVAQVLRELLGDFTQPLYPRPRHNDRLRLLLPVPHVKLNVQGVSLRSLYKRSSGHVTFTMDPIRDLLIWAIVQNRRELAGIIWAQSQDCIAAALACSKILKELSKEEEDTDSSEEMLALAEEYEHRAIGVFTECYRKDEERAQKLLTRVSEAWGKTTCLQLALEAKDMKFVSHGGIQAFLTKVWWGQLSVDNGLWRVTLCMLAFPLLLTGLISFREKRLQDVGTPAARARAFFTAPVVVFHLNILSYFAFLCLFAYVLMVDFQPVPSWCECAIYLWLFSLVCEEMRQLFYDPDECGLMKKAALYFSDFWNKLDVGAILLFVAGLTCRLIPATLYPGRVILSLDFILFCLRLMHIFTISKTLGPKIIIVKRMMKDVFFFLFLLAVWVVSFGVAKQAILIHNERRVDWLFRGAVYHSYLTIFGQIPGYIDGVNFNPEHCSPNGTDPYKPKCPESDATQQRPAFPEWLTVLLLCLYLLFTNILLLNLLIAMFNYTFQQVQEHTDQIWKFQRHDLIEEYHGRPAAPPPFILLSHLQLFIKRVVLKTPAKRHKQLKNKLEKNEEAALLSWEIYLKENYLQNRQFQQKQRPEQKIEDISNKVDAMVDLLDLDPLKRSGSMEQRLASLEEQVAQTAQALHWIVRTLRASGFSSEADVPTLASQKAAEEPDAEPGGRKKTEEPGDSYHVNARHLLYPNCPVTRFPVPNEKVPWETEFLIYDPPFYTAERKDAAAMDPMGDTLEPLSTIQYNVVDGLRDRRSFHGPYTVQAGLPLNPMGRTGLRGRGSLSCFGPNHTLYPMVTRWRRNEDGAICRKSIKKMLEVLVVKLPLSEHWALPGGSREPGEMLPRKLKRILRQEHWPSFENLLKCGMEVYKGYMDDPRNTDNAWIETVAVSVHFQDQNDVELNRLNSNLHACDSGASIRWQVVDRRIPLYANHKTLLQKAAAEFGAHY

[2] = Cmax in C57BL/6 mouse plasma at 100 mg/kg, IG by LC-MS/MS analysis; assay type: ADME, organism-based; set-up: route […], dose 100 mg/kg; conditions: po
[3] = Half life in C57BL/6 mouse plasma at 100 mg/kg, IG by LC-MS/MS analysis; assay type: ADME, organism-based; conditions: po
[4] = target: Transient receptor potential cation channel subfamily M member 8 (Homo sapiens, UniProt Q7Z2W7); assay: Inhibition of human TRPM8 expressed in HEK293T cells assessed as blocked of menthol-activated current at 10 uM by whole cell patch clamp electrophysiology relative to control; assay type: cell-based
Transient receptor potential cation channel subfamily M member 8, sequence (Q7Z2W7 whole entry, looked up, the tested form may be a part): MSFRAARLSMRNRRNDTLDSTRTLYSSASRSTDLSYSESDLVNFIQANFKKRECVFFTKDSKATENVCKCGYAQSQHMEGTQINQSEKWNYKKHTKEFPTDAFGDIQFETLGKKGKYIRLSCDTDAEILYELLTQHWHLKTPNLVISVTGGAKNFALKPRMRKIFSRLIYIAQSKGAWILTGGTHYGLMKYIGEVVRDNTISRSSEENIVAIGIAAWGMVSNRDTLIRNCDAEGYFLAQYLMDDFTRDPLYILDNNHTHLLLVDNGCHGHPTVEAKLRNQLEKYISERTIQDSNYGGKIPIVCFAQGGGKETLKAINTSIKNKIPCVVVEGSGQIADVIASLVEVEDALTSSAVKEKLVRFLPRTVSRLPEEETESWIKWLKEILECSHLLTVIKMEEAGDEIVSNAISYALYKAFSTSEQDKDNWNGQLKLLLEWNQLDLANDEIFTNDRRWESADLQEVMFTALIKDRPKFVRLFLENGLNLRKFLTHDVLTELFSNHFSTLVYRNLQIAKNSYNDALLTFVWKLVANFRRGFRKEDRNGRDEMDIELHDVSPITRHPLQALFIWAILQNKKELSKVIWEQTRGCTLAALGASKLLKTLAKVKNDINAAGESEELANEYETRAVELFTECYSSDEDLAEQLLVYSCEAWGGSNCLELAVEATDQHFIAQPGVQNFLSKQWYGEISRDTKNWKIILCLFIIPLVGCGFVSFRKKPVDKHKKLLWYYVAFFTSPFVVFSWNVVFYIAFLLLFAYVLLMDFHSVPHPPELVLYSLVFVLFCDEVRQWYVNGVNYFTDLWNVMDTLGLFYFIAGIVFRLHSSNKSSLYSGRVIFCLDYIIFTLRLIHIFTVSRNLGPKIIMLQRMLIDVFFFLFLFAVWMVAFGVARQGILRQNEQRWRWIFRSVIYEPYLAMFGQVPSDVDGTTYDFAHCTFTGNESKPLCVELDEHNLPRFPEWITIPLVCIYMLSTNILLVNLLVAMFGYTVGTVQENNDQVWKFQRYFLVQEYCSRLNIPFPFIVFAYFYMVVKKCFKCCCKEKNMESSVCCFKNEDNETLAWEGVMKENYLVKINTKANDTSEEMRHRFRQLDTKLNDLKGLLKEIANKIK
Summary of the method: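 Whole-cell patch clamp was run at room temperature on HEK293T cells transiently cotransfected with human TRPM8 plus GFP, 24–48 h before recording. ECS was 145 NaCl, 5.6 KCl, 2 MgCl₂, 1.2 CaCl₂, 10 HEPES, pH 7.2. Current was activated with 1 mM menthol, and compound was perfused at least 60 s after it stabilized. Inhibition was calculated relative to stable agonist current minus residual current; n = 3–6.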

[5] = Clearance in C57BL/6 mouse plasma at 1 mg/kg, iv by LC-MS/MS analysis; assay type: ADME, organism-based
[6] = MRT in C57BL/6 mouse plasma at 0.3 mg/kg, iv by LC-MS/MS analysis; assay type: ADME, organism-based
[7] = Half life in C57BL/6 mouse plasma at 10 mg/kg, IG by LC-MS/MS analysis; assay type: ADME, organism-based; conditions: po
[8] = Tmax in C57BL/6 mouse plasma at 1 mg/kg, iv by LC-MS/MS analysis; assay type: ADME, organism-based
Phospholipase A2 [9] = target: T2, Phospholipase A2 (Homo sapiens, UniProt P04054); assay: Inhibition of PLA2 (unknown origin) using soybean phosphatidylcholine as substrate at 10 uM preincubated for 30 mins followed incubated for 60 mins after substrate addition by microplate reader relative to control
T2 sequence (P04054 23-148 limits assumed): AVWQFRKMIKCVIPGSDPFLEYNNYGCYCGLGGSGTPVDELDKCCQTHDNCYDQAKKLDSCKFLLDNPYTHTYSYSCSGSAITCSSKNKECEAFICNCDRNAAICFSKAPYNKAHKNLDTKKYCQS
Summary of the method: (§1)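 PLA2 (4 μg/L in PBS) was preincubated 30 min at 37 °C with inhibitor in 125 mM Tris. Substrate was then added for 60 min: soybean phosphatidylcholine with Tris, CaCl₂, sodium deoxycholate and 0.5% Triton X-100. Liberated free fatty acids were quantified colorimetrically at OD550. Results are % inhibition versus enzyme without inhibitor, n = 3.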

SH-SY5Y [10] = assay: Neuroprotective activity against oxygen glucose deprivation/reperfusion-induced cell death in human SH-SY5Y cells assessed as cell viability at 0.3 uM […] for 12 hrs by CCK8 assay relative to control; assay type: functional; conditions: read-out: Activity
[11] = Tmax in C57BL/6 mouse plasma at 10 mg/kg, IG by LC-MS/MS analysis; assay type: ADME, organism-based; conditions: po
[12] = Half life in C57BL/6 mouse plasma at 1 mg/kg, iv by LC-MS/MS analysis; assay type: ADME, organism-based
Mus musculus [13] = assay: Neuroprotective activity in mouse model of transient middle cerebral artery occlusion-induced cerebral ischemia-reperfusion injury assessed as reduction in infarct volume at 0.3 mg/kg, iv treated for 3 hrs after onset of reperfusion by TTC staining based assay (reference value: 52 +/- 1.7%); assay type: functional; set-up: scale not given: the % may be the effect or the level left
[14] = AUC (0 to infinitive) in C57BL/6 mouse plasma at 100 mg/kg, IG by LC-MS/MS analysis; assay type: ADME, organism-based; set-up: route […], time infinity, dose 100 mg/kg; conditions: po
[15] = Oral bioavailability in C57BL/6 mouse plasma at 1 mg/kg, IG by LC-MS/MS analysis; assay type: ADME, organism-based
[16] = Tmax in C57BL/6 mouse plasma at 0.3 mg/kg, iv by LC-MS/MS analysis; assay type: ADME, organism-based
Mus musculus [17] = assay: Neuroprotective activity in mouse model of transient middle cerebral artery occlusion-induced cerebral ischemia-reperfusion injury assessed as reduction neurological score at 0.3 mg/kg, iv treated for 3 hrs after onset of reperfusion by TTC staining based assay relative to control; assay type: functional, organism-based
Mus musculus [18] = assay: Neuroprotective activity in mouse model of transient middle cerebral artery occlusion-induced cerebral ischemia-reperfusion injury assessed as reduction in infarct volume at 1 mg/kg, iv treated for 3 hrs after onset of reperfusion by TTC staining based assay (reference value: 52 +/- 1.7%); assay type: functional; set-up: scale not given: the % may be the effect or the level left
Mus musculus [19] = assay: Neuroprotective activity in mouse model of transient middle cerebral artery occlusion-induced cerebral ischemia-reperfusion injury assessed as reduction in infarct volume at 3 mg/kg, iv treated for 3 hrs after onset of reperfusion by TTC staining based assay (reference value: 57.6 +/- 4.9%); assay type: functional; set-up: scale not given: the % may be the effect or the level left
[20] = AUC (0 to infinitive) in C57BL/6 mouse plasma at 1 mg/kg, iv by LC-MS/MS analysis; assay type: ADME, organism-based; set-up: time infinity, route intravenous, dose 1 mg/kg
Phospholipase A2 [21] = target: T2, Phospholipase A2; assay: Inhibition of PLA2 (unknown origin) using soybean phosphatidylcholine as substrate at 3 uM preincubated for 30 mins followed incubated for 60 mins after substrate addition by microplate reader relative to control; summary of the method: as §1
[22] = MRT in C57BL/6 mouse plasma at 1 mg/kg, iv by LC-MS/MS analysis; assay type: ADME, organism-based
SH-SY5Y [23] = assay: Cytotoxicity against human SH-SY5Y cells assessed as toxicity at 30 uM incubated for 24 hrs by CCK-8 assay; assay type: cell-based
Summary of the method: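 SH-SY5Y cells were seeded at 2 × 10⁴ per well and grown 12 h at 37 °C. They were then treated with compound (1–30 μM) under normoxic, normal-glucose conditions for 24 h. CCK-8 (10%) was added for 2 h at 37 °C and OD450 read. Viability was taken relative to untreated control after blank subtraction, with three replicate wells.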

[24] = Cmax in C57BL/6 mouse plasma at 3 mg/kg, iv by LC-MS/MS analysis; assay type: ADME, organism-based; set-up: route intravenous, dose 3 mg/kg
[25] = Cmax in C57BL/6 mouse plasma at 10 mg/kg, IG by LC-MS/MS analysis; assay type: ADME, organism-based; set-up: route […], dose 10 mg/kg; conditions: po
[26] = target: T1, Transient receptor potential cation channel subfamily M member 2; assay: Inhibition of human TRPM2 expressed in HEK293T cells assessed as suppression of H2O2-induced calcium flux at 1 uM measured after 30 mins by Fluo-3/AM assay; assay type: cell-based
[27] = AUC (0 to t) in C57BL/6 mouse plasma at 1 mg/kg, iv by LC-MS/MS analysis; assay type: ADME, organism-based; set-up: dose 1 mg/kg
[28] = Oral bioavailability in C57BL/6 mouse plasma at 0.3 mg/kg, IG by LC-MS/MS analysis; assay type: ADME, organism-based
[29] = AUC (0 to t) in C57BL/6 mouse plasma at 0.3 mg/kg, iv by LC-MS/MS analysis; assay type: ADME, organism-based; set-up: dose 0.3 mg/kg
[30] = Toxicity in C57BL/6 mouse assessed as adverse effect at 100 mg/kg, IG; assay type: organism-based; conditions: in vivo, po
[31] = Clearance in C57BL/6 mouse plasma at 0.3 mg/kg, iv by LC-MS/MS analysis; assay type: ADME, organism-based
Mus musculus [32] = assay: Neuroprotective activity in mouse model of transient middle cerebral artery occlusion-induced cerebral ischemia-reperfusion injury assessed as reduction neurological score at 3 mg/kg, iv treated for 3 hrs after onset of reperfusion by TTC staining based assay (reference value: 2.4 +/- 0.5); assay type: functional
Mus musculus [33] = assay: Neuroprotective activity in mouse model of transient middle cerebral artery occlusion-induced cerebral ischemia-reperfusion injury assessed as reduction neurological score at 1 mg/kg, iv treated for 3 hrs after onset of reperfusion by TTC staining based assay relative to control; assay type: functional, organism-based

Question: Which IC50 [1] does the source give for O=C(/C=C/c1ccc(-c2cccc(C(F)(F)F)c2)cc1)Nc1ccccc1C(=O)O here?
Answer: 0.788 µM

Question: What about the Cmax [2] of the same compound?
Answer: 168 µg/mL

Question: And the half-life [3]?
Answer: 3.62 h

Question: What about the inhibition [4] of the same compound?
Answer: 22.6%

Question: And the clearance [5]?
Answer: 0.0529 L/h/kg

Question: And the MRT [6]?
Answer: 1.19 h

Question: And the half-life [7]?
Answer: 1.42 h

Question: And the Tmax [8]?
Answer: 4.8 min

Question: And the inhibition (Phospholipase A2 [9])?
Answer: 14.8%

Question: What about the viability at 0.3 µM (SH-SY5Y [10]) of the same compound?
Answer: 68.7%

Question: And the Tmax [11]?
Answer: 0.5 h

Question: And the half-life [12]?
Answer: 1.7 h

Question: And the Activity (Mus musculus [13])?
Answer: 39.8%

Question: And the AUC(0-inf) [14]?
Answer: 1870 µg·h/mL

Question: And the bioavailability [15]?
Answer: 84.8%

Question: And the Tmax [16]?
Answer: 4.8 min

Question: And the Activity (Mus musculus [17])?
Answer: inactive

Question: What about the Activity (Mus musculus [18]) of the same compound?
Answer: 38.5%

Question: And the Activity (Mus musculus [19])?
Answer: 38.9%

Question: What about the AUC(0-inf) [20] of the same compound?
Answer: 18.9 µg·h/mL

Question: What about the inhibition (Phospholipase A2 [21]) of the same compound?
Answer: 7.8%

Question: And the MRT [22]?
Answer: 1.7 h

Question: What about the Activity (SH-SY5Y [23]) of the same compound?
Answer: < 10%

Question: And the Cmax [24]?
Answer: 24.3 µg/mL

Question: And the Cmax [25]?
Answer: 58.4 µg/mL

Question: And the inhibition [26]?
Answer: > 45%

Question: What about the AUC(0-t) [27] of the same compound?
Answer: 18.5 µg·h/mL

Question: What about the bioavailability [28] of the same compound?
Answer: 90.4%

Question: What about the AUC(0-t) [29] of the same compound?
Answer: 5.2 µg·h/mL

Question: What about the Activity [30] of the same compound?
Answer: Non-Toxic

Question: And the clearance [31]?
Answer: 0.055 L/h/kg

Question: What about the Activity (Mus musculus [32]) of the same compound?
Answer: 1.8

Question: And the Activity (Mus musculus [33])?
Answer: inactive
